Experimental data reported in ChEMBL document CHEMBL4190388, “Discovery and Optimization of Indolyl-Containing 4-Hydroxy-2-Pyridone Type II DNA Topoisomerase Inhibitors Active against Multidrug Resistant Gram-negative Bacteria” (J Med Chem, 2018).
In brackets after ≈: the same amount, converted by molar mass. Each block holds one molecule with its values, some of them ahead of it.

Tests used:
[1] = test system: Escherichia coli; assay: Antibacterial activity against aminoglycoside resistant Escherichia coli by broth microdilution method; format: functional; settings: Escherichia coli; for MIC: read-out: MIC
Summary of the method: (§1)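 MICs were determined by CLSI broth methods, except that organisms were grown in brain–heart–infusion medium. The panel comprised wild-type and resistant E. coli and A. baumannii strains, including 12 strains whose details are given by reference.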

[2] = test system: Acinetobacter baumannii; assay: Antibacterial activity against wild type Acinetobacter baumannii by broth microdilution method; format: functional; summary of the method: as §1
[3] = test system: Escherichia coli; assay: Antibacterial activity against Escherichia coli infected in cyclophosphamide treated neutropenic CD1 mouse septicemia model assessed as mouse survival at 20 mg/kg, iv dosed at 1 hr post infection followed by redosing at 5 hrs post infection measured at 96 hrs post infection relative to control; format: functional
Summary of the method: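 Female CD-1 mice were made neutropenic with cyclophosphamide ip, 150 mg/kg on day −4 and 100 mg/kg on day −1. […] Compound was given iv in 3% DMSO/saline at 1 and 5 h postinfection, n = 6 per group. Percent survival was scored at 96 h postinfection.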

[4] = test system: Acinetobacter baumannii; assay: Antibacterial activity against beta-lactam resistant Acinetobacter baumannii by broth microdilution method; format: functional; settings: Acinetobacter baumannii; summary of the method: as §1
[5] = test system: Mus musculus; assay: AUC (0 to 24 hrs) in CD1 mouse plasma at 10 mg/kg, iv by LC-MS/MS analysis; format: ADME, organism-based; design: time < 24 hr, dose 10 mg/kg, route intravenous; settings: in vivo
Summary of the method: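 CD-1 mice given a single 10 mg/kg iv dose (n = 3), in either 10% DMSO plus 1% Tween 80 in pH 8.0 phosphate buffer or 20% (2-hydroxypropyl)-β-cyclodextrin in pH 4.0 citrate buffer; plasma exposure measured.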

[6] = test system: Acinetobacter baumannii; assay: Antibacterial activity against fluoroquinolone resistant Acinetobacter baumannii isolate MMX2240 by CLSI M100-S17 protocol based method; format: functional
[7] = test system: Acinetobacter baumannii; assay: Antibacterial activity against carbapenem resistant Acinetobacter baumannii by broth microdilution method; format: functional; settings: Acinetobacter baumannii; summary of the method: as §1
[8] = test system: Escherichia coli; assay: Antibacterial activity against beta-lactam resistant Escherichia coli by broth microdilution method; format: functional; settings: Escherichia coli; for MIC: read-out: MIC; summary of the method: as §1
[9] = test system: Mus musculus; assay: Terminal half life in CD1 mouse plasma at 10 mg/kg, iv by LC-MS/MS analysis; format: ADME, organism-based; settings: in vivo
[10] = test system: Escherichia coli; assay: Antibacterial activity against wild type Escherichia coli ATCC 25922 by CLSI M100-S17 protocol based method; format: functional
[11] = test system: Acinetobacter baumannii; assay: Antibacterial activity against quinolone resistant Acinetobacter baumannii by broth microdilution method; format: functional; settings: Acinetobacter baumannii; summary of the method: as §1
[12] = Oral bioavailability in CD1 mouse plasma by LC-MS/MS analysis; format: ADME, organism-based
[13] = test system: Acinetobacter baumannii; assay: Antibacterial activity against aminoglycoside resistant Acinetobacter baumannii by broth microdilution method; format: functional; settings: Acinetobacter baumannii; summary of the method: as §1
[14] = test system: Escherichia coli; assay: Selectivity ratio of MIC for wild type Escherichia coli ATCC 25922 in presence of HSA to MIC for wild type Escherichia coli ATCC 25922; format: functional
[15] = test system: Klebsiella pneumoniae; assay: Antibacterial activity against wild type Klebsiella pneumoniae ATCC 35657 by CLSI M100-S17 protocol based method; format: functional
[16] = test system: Mus musculus; assay: Volume of distribution at steady state in CD1 mouse plasma at 10 mg/kg, iv by LC-MS/MS analysis; format: ADME, organism-based; settings: in vivo
[17] = test system: Escherichia coli; assay: Antibacterial activity against wild type Escherichia coli ATCC 25922 in presence of HSA by CLSI M100-S17 protocol based method; format: functional
[18] = test system: Escherichia coli; assay: Antibacterial activity against multidrug resistant Escherichia coli by broth microdilution method; format: functional; settings: Escherichia coli; for MIC: read-out: MIC; summary of the method: as §1
[19] = test system: Escherichia coli; assay: Antibacterial activity against fluoroquinolone resistant Escherichia coli SKM18 by CLSI M100-S17 protocol based method; format: functional
[20] = test system: Escherichia coli; assay: Antibacterial activity against quinolone resistant Escherichia coli by broth microdilution method; format: functional; settings: Escherichia coli; for MIC: read-out: MIC; summary of the method: as §1
[21] = test system: Escherichia coli; assay: Antibacterial activity against wild type Escherichia coli by broth microdilution method; format: functional; summary of the method: as §1
[22] = test system: Acinetobacter baumannii; assay: Antibacterial activity against multidrug resistant Acinetobacter baumannii by broth microdilution method; format: functional; settings: Acinetobacter baumannii; summary of the method: as §1
[23] = test system: Escherichia coli; assay: Antibacterial activity against quinolone resistance Escherichia coli isolate ELZ4251 harboring gyrA/parC mutant by CLSI M100-S17 protocol based method; format: functional
[24] = test system: Acinetobacter baumannii; assay: Antibacterial activity against wild type Acinetobacter baumannii ATCC BAA-747 by CLSI M100-S17 protocol based method; format: functional
[25] = Fraction unbound in mouse plasma at 1 uM by equilibrium dialysis method; format: ADME, cell-free
[26] = test system: Acinetobacter baumannii; assay: Bactericidal activity against wild type Acinetobacter baumannii ATCC BAA-747 assessed as reduction of bacterial load after 24 hrs by time kill assay; format: functional, organism-based
[27] = Inhibition of His tagged Escherichia coli ATCC 25922 DNA gyrase A expressed in Escherichia coli BL21 (DE3) pLysS cells assessed as reduction in enzyme-mediated supercoiling of relaxed plasmid DNA pNO1 after 30 mins in presence of biotinylated TFO1 by fluorescence assay
[28] = test system: Escherichia coli; assay: Bactericidal activity against wild type Escherichia coli ATCC 25922 assessed as reduction of bacterial load after 24 hrs by time kill assay; format: functional, organism-based

SMILES: Cn1c(CNC2(C)CCC2)cc2cc3c(cc21)OCCc1c-3[nH]c(=O)c(C(=O)O)c1O
MIC50 [1]: 0.5 µg/mL (≈ 1.18 µM)
MIC90 [1]: 1 µg/mL (≈ 2.36 µM)
MIC [1]: 0.12 to 1 µg/mL (≈ 0.283 to 2.36 µM)
MIC50 [2]: 1 µg/mL (≈ 2.36 µM)
MIC90 [2]: 8 µg/mL (≈ 18.9 µM)
survival at 20 mg/kg [3]: 67%
MIC50 [4]: 1 µg/mL (≈ 2.36 µM)
MIC90 [4]: 8 µg/mL (≈ 18.9 µM)
AUC [5]: 4420 ng·h/mL
MIC [6]: 0.5 µg/mL (≈ 1.18 µM)
MIC50 [7]: 1 µg/mL (≈ 2.36 µM)
MIC90 [7]: 8 µg/mL (≈ 18.9 µM)
MIC50 [8]: 0.5 µg/mL (≈ 1.18 µM)
MIC90 [8]: 1 µg/mL (≈ 2.36 µM)
MIC [8]: 0.12 to 1 µg/mL (≈ 0.283 to 2.36 µM)
beta t1/2 [9]: 3.3 h
MIC [10]: 1 µg/mL (≈ 2.36 µM)
MIC50 [11]: 1 µg/mL (≈ 2.36 µM)
MIC90 [11]: 8 µg/mL (≈ 18.9 µM)
bioavailability [12]: 50%
MIC50 [13]: 1 µg/mL (≈ 2.36 µM)
MIC90 [13]: 8 µg/mL (≈ 18.9 µM)
Ratio [14]: 2 - 4
MIC [15]: 1 µg/mL (≈ 2.36 µM)
Vdss [16]: 13 L/kg
MIC [17]: 3.9 µg/mL
MIC50 [18]: 0.5 µg/mL (≈ 1.18 µM)
MIC90 [18]: 1 µg/mL (≈ 2.36 µM)
MIC [18]: 0.12 to 1 µg/mL (≈ 0.283 to 2.36 µM)
MIC [19]: 0.5 µg/mL (≈ 1.18 µM)
MIC50 [20]: 0.5 µg/mL (≈ 1.18 µM)
MIC90 [20]: 1 µg/mL (≈ 2.36 µM)
MIC [20]: 0.12 to 1 µg/mL (≈ 0.283 to 2.36 µM)
MIC50 [21]: 0.5 µg/mL (≈ 1.18 µM)
MIC90 [21]: 1 µg/mL (≈ 2.36 µM)
MIC50 [22]: 1 µg/mL (≈ 2.36 µM)
MIC90 [22]: 8 µg/mL (≈ 18.9 µM)
MIC [23]: 0.78 µg/mL (≈ 1.84 µM)
MIC [24]: 0.5 µg/mL (≈ 1.18 µM)
Fu [25]: 0.15

IC50 [27]: 190 nM
SMILES: O=C(O)c1cn(C2CC2)c2cc(N3CCNCC3)c(F)cc2c1=O [CIPROFLOXACIN]
Activity [26]: Dose-dependent effect
Activity [28]: Dose-dependent effect

SMILES: CC(C)NCc1cc2cc3c(cc2n1C)CCCc1c-3[nH]c(=O)c(C(=O)O)c1O
MIC50 [1]: 0.5 µg/mL (≈ 1.26 µM)
MIC90 [1]: 1 µg/mL (≈ 2.53 µM)
MIC [1]: 0.25 to 1 µg/mL (≈ 0.632 to 2.53 µM)
MIC50 [2]: 2 µg/mL (≈ 5.06 µM)
MIC90 [2]: 16 µg/mL (≈ 40.5 µM)
survival at 20 mg/kg [3]: 83%
MIC50 [4]: 2 µg/mL (≈ 5.06 µM)
MIC90 [4]: 16 µg/mL (≈ 40.5 µM)
MIC ([4]; read-out: MIC): 0.25 to 32 µg/mL (≈ 0.632 to 80.9 µM)
AUC [5]: 1810 ng·h/mL
MIC [6]: 0.78 µg/mL (≈ 1.97 µM)
MIC50 [7]: 2 µg/mL (≈ 5.06 µM)
MIC90 [7]: 16 µg/mL (≈ 40.5 µM)
MIC ([7]; read-out: MIC): 0.25 to 32 µg/mL (≈ 0.632 to 80.9 µM)
MIC50 [8]: 0.5 µg/mL (≈ 1.26 µM)
MIC90 [8]: 1 µg/mL (≈ 2.53 µM)
MIC [8]: 0.25 to 1 µg/mL (≈ 0.632 to 2.53 µM)
beta t1/2 [9]: 11 h
MIC [10]: 0.78 µg/mL (≈ 1.97 µM)
MIC50 [11]: 2 µg/mL (≈ 5.06 µM)
MIC90 [11]: 16 µg/mL (≈ 40.5 µM)
MIC ([11]; read-out: MIC): 0.25 to 32 µg/mL (≈ 0.632 to 80.9 µM)
bioavailability [12]: 44%
MIC50 [13]: 2 µg/mL (≈ 5.06 µM)
MIC90 [13]: 16 µg/mL (≈ 40.5 µM)
MIC ([13]; read-out: MIC): 0.25 to 32 µg/mL (≈ 0.632 to 80.9 µM)
Ratio [14]: 4 - 16
MIC [15]: 0.78 µg/mL (≈ 1.97 µM)
Vdss [16]: 69 L/kg
MIC [17]: 3.1 µg/mL
MIC50 [18]: 0.5 µg/mL (≈ 1.26 µM)
MIC90 [18]: 1 µg/mL (≈ 2.53 µM)
MIC [18]: 0.25 to 1 µg/mL (≈ 0.632 to 2.53 µM)
MIC [19]: 0.39 µg/mL (≈ 0.986 µM)
MIC50 [20]: 0.5 µg/mL (≈ 1.26 µM)
MIC90 [20]: 1 µg/mL (≈ 2.53 µM)
MIC [20]: 0.25 to 1 µg/mL (≈ 0.632 to 2.53 µM)
MIC50 [21]: 0.5 µg/mL (≈ 1.26 µM)
MIC90 [21]: 1 µg/mL (≈ 2.53 µM)
MIC50 [22]: 2 µg/mL (≈ 5.06 µM)
MIC90 [22]: 16 µg/mL (≈ 40.5 µM)
MIC ([22]; read-out: MIC): 0.25 to 32 µg/mL (≈ 0.632 to 80.9 µM)
MIC [23]: 1.6 µg/mL (≈ 4.05 µM)
MIC [24]: 0.78 µg/mL (≈ 1.97 µM)
Fu [25]: 0.16
